Published values from different studies.
Target: Casein kinase I isoform alpha (CSNK1A1, Homo sapiens, UniProt P48729)

CC(C)(C)c1nc2c(s1)c1nc(N)ncc1c1ccc(NS(=O)(=O)c3c(F)cccc3F)c(F)c12 — remaining activity (enzyme activity; inhibitor; radiometric; 1 µM): 86%
CN(C)C1CCN(CC#Cc2nn(C3CCCC3)c3nc(NCc4ccccc4)ncc23)C1 (stereo not shown) — inhibition (enzyme activity; inhibitor; FRET; 1 µM): 2%
Cc1ccc(NC(=O)c2ccc(CN3CCN(C)CC3)cc2)cc1Nc1nccc(-c2cccnc2)n1 — activity vs control (enzyme activity; inhibitor; 0.5 µM): 102%
CCN1CCN(Cc2ccc(NC(=O)c3ccc(C)c(Oc4ccnc5[nH]ccc45)c3)cc2C(F)(F)F)CC1 — inhibition (target engagement in cells; inhibitor; chemoproteomics; A-375; 50 nM): -28%
O=C(NS(=O)(=O)c1ccc(NCC2CCOCC2)c([N+](=O)[O-])c1)c1ccc(N2CCN(Cc3ccc(C(F)(F)F)cc3-c3ccc(Cl)cc3)CC2)cc1Oc1cnc2[nH]ccc2c1 — remaining binding (cell-free assay; competition with immobilised ligand; 1 µM): 96%
O=C(Nc1cnn(-c2csc(C(=O)NC3COC3)c2)c1)Nc1c(F)cccc1Cl — remaining activity (enzyme activity; inhibitor; 5 µM): 76.6%
COc1cc2c(Nc3ccc(Br)cc3F)ncnc2cc1OCC1CCN(C)CC1 — remaining signal (cell-free assay; 0.5 µM): 102%
CCN1CCN(Cc2ccc(NC(=O)c3ccc(C)c(/C=C/c4cnc5[nH]ccc5c4OC)c3)cc2C(F)(F)F)CC1 — inhibition (target engagement in cells; inhibitor; chemoproteomics; A-375; 50 nM): -59.4%
CC(C)(O)[C@H]1CC[C@H](Nc2ccc3ncc(-c4cccc(C(F)(F)F)c4)n3n2)CC1 — remaining activity (enzyme activity; inhibitor; 1 µM): 91.4%
COc1cc2ncnc(Nc3ccc(Oc4ccccc4)c(C)c3C)c2cc1OC — inhibition (enzyme activity; inhibitor; 1 µM): 3%
Cc1cc(Nc2cc(N3CCN(C)CC3)nc(Sc3ccc(NC(=O)C4CC4)cc3)n2)[nH]n1 — activity vs control (enzyme activity; inhibitor; 0.5 µM): 96.7%
Cc1c(NC(=O)c2cc(C(N)=O)nc3cc(F)ccc23)c(C(F)(F)F)nn1Cc1ccc(C#N)cc1 — remaining binding (cell-free assay; competition with immobilised ligand; 1 µM): 72%
Nc1ncnc2occ(-c3ccc(NC(=O)Nc4cc(C(F)(F)F)ccc4F)cc3)c12 — remaining activity (enzyme activity; inhibitor; 20 µM): 3.7%
CO[C@H]1CC[C@H](CNc2ccc(S(=O)(=O)NC(=O)c3ccc(N4CCN(CC5=C(c6ccc(Cl)cc6)CC(C)(C)CC5)CC4)cc3Oc3cnc4[nH]ccc4c3)cc2[N+](=O)[O-])CC1 — remaining binding (cell-free assay; competition with immobilised ligand; 1 µM): 85%
O=C1NC(=O)c2cc(Nc3ccc(F)cc3)c(Nc3ccc(F)cc3)cc21 — remaining signal (cell-free assay; inhibitor; 0.5 µM): 88%
Nc1cnc(N2CCc3cc(S(=O)(=O)Nc4c(F)cc(Cl)cc4F)cc(N4CCCC4=O)c32)nc1 — remaining binding (cell-free assay; competition with immobilised ligand; 1 µM): 100%
COc1cc(OC)c(C=C2C(O)=Nc3ccccc32)c(OC)c1 — remaining signal (cell-free assay; inhibitor; 0.5 µM): 59.6%
Cc1cc(-n2nc(Cc3cc(F)cc(C(F)(F)F)c3)nc2C)ccc1C(N)=O — remaining binding (cell-free assay; competition with immobilised ligand; 1 µM): 100%
Cc1ccc(C(=O)NCc2ccsc2)cc1C#Cc1cn(C(C)C)c2ncnc(N)c12 — activity vs control (enzyme activity; inhibitor; 1 µM): 86%
COc1cc(-c2cn(C3CCc4c(F)cccc4N(CC(F)(F)F)C3=O)nn2)ccc1-n1cnc(C)c1 (stereo not shown) — remaining binding (cell-free assay; competition with immobilised ligand; 1 µM): 100%
CCCS(=O)(=O)Nc1ccc(F)c(C(=O)c2c[nH]c3ncc(-c4ccc(Cl)cc4)cc23)c1F — inhibition (enzyme activity; inhibitor; 1 µM): < 10%
CCC(=O)N[C@@H]1CC[C@H](C(=O)N(C)c2ccc(-c3nc4ccccc4o3)cc2)C1 — remaining binding (cell-free assay; competition with immobilised ligand; 1 µM): 100%
Cc1ccc(C(=O)Nc2ccc(CN3CCN(C)CC3)c(C(F)(F)F)c2)cc1C#Cc1cnc2cccnn12 — remaining activity (enzyme activity; inhibitor; 23.5 nM): 86%
CC(=O)N1CCC(c2ccc(C(=O)NC3=NCCN3)cc2C(F)(F)F)CC1 — remaining binding (cell-free assay; competition with immobilised ligand; 1 µM): 76%
CCCCNc1ncc2c(-c3ccc(F)cc3)nn(C[C@H]3CC[C@H](N)CC3)c2n1 — inhibition (target engagement in cells; inhibitor; chemoproteomics; 20 mM): 79.3%
